Results published in ChEMBL document CHEMBL3352716 (ACS Med Chem Lett, 2014).
pIC50: −log10 of the molar value.

Experiments:
[1] = Anticancer activity against ABCB1-overexpressing human SW620/AD300 cells by MTT assay; type: functional, cell-based; details: SW-620
Method in brief: (§1)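 MTT cytotoxicity run on paired parental and transporter-overexpressing lines: SW620 vs ABCB1-overexpressing SW620/AD300, and NCI-H460 vs ABCG2-overexpressing NCI-H460/MX20. IC50 is the concentration inhibiting 50% of cell growth. Concentrations tested up to 100 μM.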

MGC-803 = test: Antiproliferative activity against human MGC803 cells assessed as growth inhibition after 72 hrs by MTT assay; type: functional, cell-based; details: MGC-803, 72 h
Method in brief: (§2)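 MTT proliferation assay on human K562 leukaemia, MCF-7 breast adenocarcinoma, Bel-7402 hepatocellular carcinoma and MGC-803 gastric cancer cells. Drug exposure 72 h. IC50 is the concentration inhibiting 50% of cell growth. Means ± SD, n = 3.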

[2] = Antiproliferative activity against human Bel7402 cells assessed as growth inhibition after 72 hrs by MTT assay; type: functional, cell-based; details: Bel-7402, 72 h; method in brief: as §2
MCF7 = test: Antiproliferative activity against human MCF7 cells assessed as growth inhibition after 72 hrs by MTT assay; type: functional, cell-based; details: MCF7, 72 h; method in brief: as §2
[3] = Anticancer activity against ABCG2-overexpressing human NCI-H460/MX20 cells by MTT assay; type: functional, cell-based; method in brief: as §1
Bel-7402 = test: Selectivity index, ratio of IC50 for human L02 cells to ratio of IC50 for human Bel-7402 cells; type: functional
Method in brief: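 Selectivity index is IC50 on normal L-02 liver cells divided by IC50 on Bel-7402 tumour cells. Both IC50 values come from MTT survival curves after 72 h exposure.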

NCI-H460 = test: Anticancer activity against human NCI-H460 cells by MTT assay; type: functional, cell-based; method in brief: as §1
[4] = Anticancer activity against human Bel7402 cells assessed as growth inhibition by MTT assay; type: functional, cell-based; details: Bel-7402
Method in brief: (§3)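 Toxicity compared on human normal liver L-02 cells and human liver cancer Bel-7402 cells run side by side. Survival curves by MTT after 72 h treatment. IC50 is the concentration inhibiting 50% of cell growth.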

K562 = test: Antiproliferative activity against human K562 cells assessed as growth inhibition after 72 hrs by MTT assay; type: functional, cell-based; details: K562, 72 h; method in brief: as §2
SW-620 = test: Anticancer activity against human SW620 cells by MTT assay; type: functional, cell-based; method in brief: as §1
[5] = Cytotoxicity against human L02 cells by MTT assay; type: cell-based; method in brief: as §3

Structure (SMILES)	pIC50 [1]	pIC50 (MGC-803)	pIC50 [2]	pIC50 (MCF7)	pIC50 [3]	Ratio IC50 (Bel-7402)	pIC50 (NCI-H460)	pIC50 [4]	pIC50 (K562)	pIC50 (SW-620)	pIC50 [5]
C=C1C(=O)[C@]23[C@H](OC(=O)CCCc4ccc(N(CCCl)CCCl)cc4)[C@H]1CC[C@H]2[C@@]12CO[C@@]3(O)[C@@H](O)[C@@H]1C(C)(C)CC[C@@H]2O	5.64	5.69	5.84	5.88	5.14	6.73	5.32	5.84	5.64	5.57	5.02
C=C1C(=O)[C@]23[C@H](OC(=O)CCC(=O)N[C@@H](Cc4ccc(N(CCCl)CCCl)cc4)C(=O)OC)[C@H]1CC[C@H]2[C@@]12CO[C@@]3(O)[C@@H](O)[C@@H]1C(C)(C)CC[C@@H]2O	4.83	5.03	5.08	4.84	< 4.00	–	4.55	–	5.05	4.86	–
C=C1C(=O)[C@]23[C@H](OC(=O)CCC(=O)N[C@@H](Cc4ccc(N(CCCl)CCCl)cc4)C(=O)OC)[C@H]1CC[C@H]2[C@@]12CO[C@@]3(O)[C@@H](O)[C@@H]1C(C)(C)CC[C@@H]2OC(C)=O	–	5.33	5.59	5.44	–	–	–	–	5.76	–	–
C=C1C(=O)[C@]23[C@H](OC(=O)CCCC(=O)N[C@@H](Cc4ccc(N(CCCl)CCCl)cc4)C(=O)OC)[C@H]1CC[C@H]2[C@@]12CO[C@@]3(O)[C@@H](O)[C@@H]1C(C)(C)CC[C@@H]2O	–	5.16	5.10	4.89	–	–	–	–	5.24	–	–
C=C1C(=O)[C@]23[C@H](O)[C@H]1CC[C@H]2[C@@]12CO[C@]3(O)[C@@H](O)[C@@H]1C(C)(C)CC[C@@H]2O [ORIDONIN]	5.33	–	–	–	4.66	2.38	4.77	5.13	–	5.20	4.75
O=C(O)CCCc1ccc(N(CCCl)CCCl)cc1 [CHLORAMBUCIL]	–	3.87	4.31	4.09	–	2.14	–	4.31	4.22	–	3.98
C=C1C(=O)[C@]23[C@H](OC(=O)c4ccc(N(CCCl)CCCl)cc4)[C@H]1CC[C@H]2[C@@]12CO[C@@]3(O)[C@@H](O)[C@@H]1C(C)(C)CCC2=O	–	5.80	6.05	6.17	–	–	–	–	5.93	–	–
